The subject of one experiment is Calf thymus DNA. In words: Apparent DNA affinity constant. The format is nucleic-acid assay. The settings on record: Bos taurus. The procedure, abridged: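 Apparent DNA affinity constant was measured by competition with ethidium bromide. Buffer was 20 mM Na2HPO4/NaH2PO4, 0.1 M NaCl, 1 mM EDTA, pH 7.4, with calf thymus DNA at 10 μg/mL. Values are given in 10^6 M⁻¹.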

Experiment [1] relates to Mus musculus. Briefly: Antitumor activity against P388 leukemia in mice at a dose of 2.5 mg/kg administered intraperitoneally for 5 days. Type of experiment: functional. The settings on record: route intraperitoneal. The procedure, abridged: (§1)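 CDF1 hybrid male or female mice, 10 per group, were inoculated ip with 10^6 viable P388 cells on day 0. Drugs in distilled water were given ip (0.1 mL/10 g body weight) daily D1-5. Vehicle, 5-fluorouracil and BD 84 were given the same way. T/C = median survival day of treated / controls × 100; T/C > 128% was significant; cures counted at D60.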

In experiment [2] the test system is Mus musculus. Briefly: Antitumor activity against B16 melanoma cells at a dose of 10 mg/kg administered intraperitoneally to mice. Type of experiment: functional. The settings on record: route intraperitoneal. The procedure, abridged:
(§2)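 Hybrid BD F1 mice were inoculated ip at D0 with 0.5 mL of B16 melanoma homogenate (1 g tumor in 10 mL physiological serum). Drugs were given ip daily D1-9. Cisplatin 0.5 mg/kg was the positive control under the same schedule.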

Experiment [3] concerns Mus musculus. Briefly: Antitumor activity against P388 leukemia in mice at a dose of 20 mg/kg administered intraperitoneally. Type of experiment: functional, organism-based. Further details: dose 20 mg/kg. In outline:
as §1

Experiment [4] has as its system Mus musculus. Briefly: Median survival day in P388 leukemia model when a dose of 10 mg/kg administered intraperitoneally. The settings on record: route intraperitoneal. Type of experiment: functional. The procedure, abridged:
(§3)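 P388 leukaemia in CDF1 hybrid mice, 10 per group. At D0, 10^6 viable cells were inoculated ip, followed by a single ip dose of drug in distilled water on D1. Weight change, median survival day, T/C (treated/control median survival × 100) and survivors at D30 were recorded. Controls were 20 mice.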

Experiment [5] has as its system Mus musculus. In words: Weight change in g when a dose of 80 mg/kg administered intraperitoneally to P388 leukemia model. Type of experiment: functional. The settings on record: route intraperitoneal. In outline: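 P388 leukemia cells (10^6 viable) inoculated ip on day 0 into CDF1 hybrid male or female mice, 10 per test group. Drug dissolved in distilled water and given as a single ip dose on day 1. Body weight change (g) recorded for each dose group, alongside median survival day, T/C and survivors at D30, against vehicle controls (20 mice).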

In experiment [6] the test system is Mus musculus. Briefly: Antitumor activity against P388 leukemia in mice at a dose of 10 mg/kg administered intraperitoneally for 5 days. Type of experiment: functional. As to conditions: route intraperitoneal. In outline: as §1
Experiment [7] deals with Mus musculus. Briefly: Antitumor activity against B16 melanoma cells at a dose of 1.25 mg/kg administered intraperitoneally to mice. Type of experiment: functional. The settings on record: route intraperitoneal. In outline:
as §2

The subject of experiment [8] is Mus musculus. Briefly: Antitumor activity against B16 melanoma cells at a dose of 2.5 mg/kg administered intraperitoneally to mice. The format is functional. The settings on record: route intraperitoneal. In outline:
as §2

Experiment [9] concerns Mus musculus. Briefly: Median survival day in P388 leukemia model when a dose of 20 mg/kg administered intraperitoneally. The format is functional. The settings on record: route intraperitoneal. In outline: as §3
In experiment [10] the test system is Mus musculus. Briefly: Weight change in g when a dose of 20 mg/kg administered intraperitoneally to P388 leukemia model. The format is functional. As to conditions: route intraperitoneal. The procedure, abridged:
(§4)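 P388 model with a single ip dose. Mice (10 per group) were inoculated ip at D0 with 10^6 P388 cells and given one ip drug dose at D1. Body-weight change (g), median survival day, T/C and survivors at D30 were recorded.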

Experiment [11] relates to Mus musculus. Briefly: Weight change in g when a dose of 10 mg/kg administered intraperitoneally to P388 leukemia model. Type of experiment: functional. As to conditions: route intraperitoneal. The procedure, abridged:
as §4

Experiment [12] concerns Mus musculus. In words: Antitumor activity against P388 leukemia in mice at a dose of 5 mg/kg administered intraperitoneally for 5 days. Type of experiment: functional. As to conditions: route intraperitoneal. In outline:
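CDF1 hybrid male or female mice, 10 per group, were inoculated ip on day 0 with 10^6 viable P388 leukemia cells. Drug in distilled water was given ip (0.1 mL/10 g body weight) daily on days 1-5, with vehicle, 5-fluorouracil and BD 84 controls given the same way. T/C = median survival of treated/controls × 100; T/C > 128% counted as significant.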

The subject of experiment [13] is Mus musculus. In words: Survivors at day 30 when a dose of 10 mg/kg to P388 leukemia model; 0/10. Type of experiment: functional. The procedure, abridged: as §3
Experiment [14] concerns Mus musculus. Briefly: Weight change in g when a dose of 1.25 mg/kg administered intraperitoneally to B16 melanoma infected mice. As to conditions: route intraperitoneal. Type of experiment: functional. The procedure, abridged: (§5)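 Hybrid BDF1 mice were inoculated ip at D0 with 0.5 mL of B16 melanoma homogenate (1 g tumor in 10 mL physiological serum). Drug was given ip daily on days 1-9, with cis-platinum 0.5 mg/kg as positive control on the same schedule.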

Experiment [15] deals with Mus musculus. In words: Weight change in g when a dose of 2.5 mg/kg administered intraperitoneally B16 melanoma infected mice. The format is functional. The settings on record: route intraperitoneal. In outline:
as §5

For the next experiment, the system named is L1210. In words: Ability to reduce the cell count to 50% in L1210 culture cells. The format is functional. As to conditions: Mus musculus, read-out: ID50 (the source's name). The procedure, abridged: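 L1210 cells in exponential growth in RPMI 1640 with 2 mM glutamine, penicillin/streptomycin and 10% FCS, 37 °C, 5% CO2. Drugs dissolved in distilled water were added to cells at 0.8 × 10^5 cells/mL for 48 h, then cells were counted. ID50 is the concentration halving cell proliferation versus controls, from regression of dose-response data; mean of two independent experiments.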

Experiment [16] concerns Mus musculus. In words: Antitumor activity against C38 adenocarcinoma model at a dose of 25 mg/kg administered intravenously in mice; tumor volume at D38 (T/C). Type of experiment: functional. The settings on record: route intravenous. The procedure, abridged:
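Hybrid BD F1 mice, 10 per group, were implanted sc with a standard 3-mm3 C38 colon adenocarcinoma fragment. Drugs were given iv at the stated doses on D1 or on D2 + D9. Read-out was tumor size in treated versus control mice (T/C) at the day stated.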

In experiment [17] the test system is Mus musculus. Briefly: Antitumor activity against B16 melanoma cells at a dose of 5 mg/kg administered intraperitoneally to mice. As to conditions: route intraperitoneal. The format is functional. The procedure, abridged:
as §2

Experiment [18] concerns Mus musculus. Briefly: Survivors at day 30 when a dose of 5 mg/kg administered to P388 leukemia infected when tested in 10 mice. Type of experiment: functional.
In experiment [19] the test system is Mus musculus. In words: Median survival day of L1210 (iv) to L1210 leukemia model when a dose of 20 mg/kg administered intravenously to mice. The format is functional. In outline: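 L1210 leukaemia in CDF1 hybrid male or female mice, 10 per group. At D0, 10^5 viable cells were inoculated ip, followed by a single iv dose on D1. Median survival day was recorded, and T/C was calculated as treated/control median survival × 100.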

In experiment [20] the test system is Mus musculus. In words: In vivo toxicity test on P388 cells at a dose of 100 mg/kg administered intravenously to mice. Type of experiment: functional. As to conditions: route intravenous. The procedure, abridged:
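Mice (10 per group) were inoculated ip at D0 with 10^6 P388 leukemia cells and given a single iv dose at D1. Read-outs were weight change (g), median survival day, T/C % versus controls and survivors at D30.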

Experiment [21] has as its system Mus musculus. Briefly: Antitumor activity against P388 cells at a dose of 10 mg/kg administered intraperitoneally P388 Leukemia model. Type of experiment: functional. The settings on record: route intraperitoneal. In outline: (§6)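 Mice were inoculated ip with 10^6 P388 leukemia cells at D0, then given a single ip drug dose on D1. Weight change was recorded. T/C % = median survival day of treated / controls × 100; survivors counted at D30; 10 mice per dose group, 20 controls.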

Experiment [22] deals with Mus musculus. Briefly: Antitumor activity against P388 cells at a dose of 80 mg/kg administered intraperitoneally P388 Leukemia model. Type of experiment: functional. The settings on record: route intraperitoneal. The procedure, abridged: as §6

“And” between values parts separate entries of the source, which are not always exact repeats. Equal values may be shown once.

The T/C is the result in the treated group divided by that in the control group, in per cent.

Consider `CCN(CC)CCCNc1ncc(C)c2c1c1cc(O)ccc1n2C`, for which the K aff in the experiment with Calf thymus DNA stood at 240000 M⁻¹. The T/C in the experiment with Mus musculus [1] is 149%; in the experiment on Mus musculus [2] it was 79%; in the experiment with Mus musculus [3] it was “Toxic”; in the experiment with Mus musculus [6], 205%; in the experiment with Mus musculus [7], 133%; in the experiment on Mus musculus [8] (2.5 mg/kg), 145% and 170%. In the experiment on Mus musculus [12], the T/C came to 166%. In addition, the figures for the Median survival day in the experiment on Mus musculus [4] and with Mus musculus [9] were 17.8 and 20.8, respectively. Besides, the Weight change was -1.2 g in the experiment on Mus musculus [5] (dose 20 mg/kg, in the assay text read “20 mg/kg” for “80 mg/kg”); -1.2 g with Mus musculus [10]; -0.6 g with Mus musculus [11]; -2.5 g with Mus musculus [14]; 0.6 g in the experiment on Mus musculus [15]. Moreover, in the experiment with Mus musculus [13], the Survivors amounted to 0. Besides, the IC50 in the experiment with L1210 turned out to be 30 nM.

`Cc1cnc(NCCCN(C)C)c2c3cc(O)ccc3n(C)c12`: in the experiment on Calf thymus DNA, the K aff stood at 270000 M⁻¹. Besides, the T/C in the experiment on Mus musculus [1] was 184%; in the experiment on Mus musculus [17], 206%; with Mus musculus [2], 48%; in the experiment on Mus musculus [7], 123%; in the experiment on Mus musculus [8], 134%; with Mus musculus [12], 236%. The T/C in the experiment with Mus musculus [20] amounted to 236%. Moreover, the Tumor volume with Mus musculus [16] was found to be 0%. This compound displayed a Survivors in the experiment with Mus musculus [18] of 0. The same compound gave a Median survival day in the experiment on Mus musculus [19] of 14. Besides, the Weight change with Mus musculus [14] is 1 g. In addition, the IC50 in the experiment with L1210 turned out to be 10 nM.

Consider `CCN(CC)CCCNc1[nH]cc(C)c2nc3ccc(O)cc3c1-2`, for which the K aff with Calf thymus DNA was 200000 M⁻¹. Moreover, the T/C in the experiment on Mus musculus [1] is on record as 162%; with Mus musculus [17] it was 174%; with Mus musculus [21] it was 129%; in the experiment with Mus musculus [2], 205%; in the experiment with Mus musculus [22], 20%; with Mus musculus [6], 185%. In addition, the T/C in the experiment with Mus musculus [8] is listed as 124%; in the experiment on Mus musculus [12] it was 170%. In addition, the Median survival day with Mus musculus [4] is recorded as 15.1; in the experiment with Mus musculus [9] it was 16.25. Further, the Weight change with Mus musculus [5] was -1.7 g; in the experiment with Mus musculus [10] it was 0.2 g; in the experiment on Mus musculus [11] it was 1.2 g. Further, in the experiment with Mus musculus [13], the Survivors came out at 0. In the experiment with L1210, the IC50 stood at 60 nM.

The record behind these values is ChEMBL document CHEMBL1124035, “1-Amino-substituted 4-methyl-5H-pyrido[4,3-b]indoles (gamma-carbolines) as tricyclic analogues of ellipticines: a new class of antineoplastic agents” (1988).
